Data taken from ChEMBL document CHEMBL1938272 (Bioorg Med Chem, 2012).

Molecular target: NAD(P)H dehydrogenase [quinone] 1 (Mus musculus) (UniProt Q64669)
Assay: Induction of QR1-mediated cytoprotective activity in mouse TAOc1 mutant Hepa cells at 50 uM assessed as cell survival
Type: cell-based
Conditions: not given

Chain of NAD(P)H dehydrogenase [quinone] 1 (Mus musculus) (Q64669 whole entry): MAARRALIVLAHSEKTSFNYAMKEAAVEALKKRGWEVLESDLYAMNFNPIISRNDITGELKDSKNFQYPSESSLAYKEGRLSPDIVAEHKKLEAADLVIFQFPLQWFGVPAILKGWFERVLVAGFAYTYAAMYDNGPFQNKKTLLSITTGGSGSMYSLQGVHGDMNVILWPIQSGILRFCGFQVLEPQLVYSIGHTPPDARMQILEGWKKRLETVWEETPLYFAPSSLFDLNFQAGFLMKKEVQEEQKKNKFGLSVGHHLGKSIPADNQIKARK

| Compound | Survival [%] |
| --- | --- |
| Clc1ccccc1-c1nsc(-c2ccccc2Cl)n1 | 100 |
| Clc1cccc(-c2nsc(-c3cccc(Cl)c3Cl)n2)c1Cl | 74.5 |
| FC(F)(F)c1ccccc1-c1nsc(-c2ccccc2C(F)(F)F)n1 | 89.8 |
| c1ccc2cc(-c3nsc(-c4ccc5ccccc5c4)n3)ccc2c1 | 96.9 |
| Oc1ccc(/C=C\c2cc(O)cc(O)c2)cc1 | 100 |
| Brc1ccccc1-c1nsc(-c2ccccc2Br)n1 | 99.1 |
| Clc1ccc(-c2nsc(-c3ccc(Cl)cc3)n2)cc1 | 77.8 |
| Ic1cccc(-c2nsc(-c3cccc(I)c3)n2)c1 | 73.6 |
| Fc1cccc(-c2nsc(-c3cccc(F)c3)n2)c1 | 77.1 |
| Cc1cc(Cl)ccc1-c1nsc(-c2ccc(Cl)cc2C)n1 | 71 |
| Cc1c(Cl)cccc1-c1nsc(-c2cccc(Cl)c2C)n1 | 68 |
| Clc1ccc(-c2nsc(-c3ccc(Cl)cc3Cl)n2)c(Cl)c1 | 82.4 |
| Oc1ccc(/C=C/c2cc(O)cc(O)c2)cc1 | 86.3 |
| Fc1ccccc1-c1nsc(-c2ccccc2F)n1 | 82.5 |
| Brc1ccc(-c2nsc(-c3ccc(Br)cc3)n2)cc1 | 80.1 |

System: RAW264.7
Assay: Antiinflammatory activity in mouse RAW264.7 cells assessed as inhibition of LPS-induced NO production at 40 uM preincubated for 30 mins before LPS challenge by Griess method
Conditions: not given

| Compound | inhibition at 40 µM [%] |
| --- | --- |
| Clc1ccccc1-c1nsc(-c2ccccc2Cl)n1 | -5.9 |
| Clc1cccc(-c2nsc(-c3cccc(Cl)c3Cl)n2)c1Cl | 21.4 |
| FC(F)(F)c1ccccc1-c1nsc(-c2ccccc2C(F)(F)F)n1 | 6.7 |
| c1ccc2cc(-c3nsc(-c4ccc5ccccc5c4)n3)ccc2c1 | 0.5 |
| Brc1ccccc1-c1nsc(-c2ccccc2Br)n1 | 9.1 |
| Clc1ccc(-c2nsc(-c3ccc(Cl)cc3)n2)cc1 | 5.1 |
| Ic1cccc(-c2nsc(-c3cccc(I)c3)n2)c1 | 15.6 |
| Fc1cccc(-c2nsc(-c3cccc(F)c3)n2)c1 | 3.2 |
| Cc1cc(Cl)ccc1-c1nsc(-c2ccc(Cl)cc2C)n1 | 10.1 |
| Cc1c(Cl)cccc1-c1nsc(-c2cccc(Cl)c2C)n1 | 24.5 |
| Clc1ccc(-c2nsc(-c3ccc(Cl)cc3Cl)n2)c(Cl)c1 | 25 |
| Fc1ccccc1-c1nsc(-c2ccccc2F)n1 | 24.6 |
| Brc1ccc(-c2nsc(-c3ccc(Br)cc3)n2)cc1 | 17.1 |

Molecular target: NAD(P)H dehydrogenase [quinone] 1 (Mus musculus) (UniProt Q64669)
Assay: Induction of QR1 activity in mouse TAOc1 mutant Hepa cells using MTT as substrate by spectrophotometry
Type: cell-based
Conditions: not given

| Compound | CD [µM] |
| --- | --- |
| Clc1ccccc1-c1nsc(-c2ccccc2Cl)n1 | 44.3 |
| Cc1cc(Cl)ccc1-c1nsc(-c2ccc(Cl)cc2C)n1 | 3.8 |
| Cc1c(Cl)cccc1-c1nsc(-c2cccc(Cl)c2C)n1 | 48.7 |

System: MCF7
Assay: Antiproliferative activity against human MCF7 cells after 72 hrs by SRB assay
Type: functional, cell-based
Conditions: MCF7, 72 h
In short: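 MCF-7 breast cancer cells exposed to serially diluted compounds (DMSO) for 72 h at 37 °C in CO2 incubator; fixed with 10% trichloroacetic acid, stained with 0.4% SRB, OD read at 515 nm. Zero-day control of 1 × 10^4 cells per well processed after 30 min. Survival = (OD test − OD zero-day)/(OD control − OD zero-day) × 100; IC50 from survival.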

| Compound | IC50 [µM] |
| --- | --- |
| Clc1ccccc1-c1nsc(-c2ccccc2Cl)n1 | 35.8 |
| Clc1cccc(-c2nsc(-c3cccc(Cl)c3Cl)n2)c1Cl | 10.2 |
| Brc1ccccc1-c1nsc(-c2ccccc2Br)n1 | 35 |
| Ic1cccc(-c2nsc(-c3cccc(I)c3)n2)c1 | 37.1 |
| Fc1cccc(-c2nsc(-c3cccc(F)c3)n2)c1 | 34.5 |
| Cc1cc(Cl)ccc1-c1nsc(-c2ccc(Cl)cc2C)n1 | 39.5 |
| Cc1c(Cl)cccc1-c1nsc(-c2cccc(Cl)c2C)n1 | 30.3 |
| Fc1ccccc1-c1nsc(-c2ccccc2F)n1 | 31.4 |

Molecular target: T1, Aromatase (Homo sapiens, UniProt P11511)
T1 sequence (P11511 whole entry): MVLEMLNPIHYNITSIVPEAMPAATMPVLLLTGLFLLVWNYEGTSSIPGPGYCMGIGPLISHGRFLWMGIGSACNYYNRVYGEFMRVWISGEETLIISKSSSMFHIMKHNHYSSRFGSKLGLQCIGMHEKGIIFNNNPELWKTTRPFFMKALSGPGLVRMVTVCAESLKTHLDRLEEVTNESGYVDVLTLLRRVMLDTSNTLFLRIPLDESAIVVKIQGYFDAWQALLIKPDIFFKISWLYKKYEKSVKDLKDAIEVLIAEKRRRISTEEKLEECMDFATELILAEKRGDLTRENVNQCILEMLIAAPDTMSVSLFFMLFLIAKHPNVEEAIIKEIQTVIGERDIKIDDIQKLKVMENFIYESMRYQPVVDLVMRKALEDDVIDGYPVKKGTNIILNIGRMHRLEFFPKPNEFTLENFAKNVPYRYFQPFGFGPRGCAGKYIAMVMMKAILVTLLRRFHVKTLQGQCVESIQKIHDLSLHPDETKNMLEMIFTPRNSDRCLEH
Assay: not given
Conditions: not given

| Compound | IC50 [µM] |
| --- | --- |
| Clc1ccccc1-c1nsc(-c2ccccc2Cl)n1 | > 50 |
| Clc1cccc(-c2nsc(-c3cccc(Cl)c3Cl)n2)c1Cl | > 50 |
| FC(F)(F)c1ccccc1-c1nsc(-c2ccccc2C(F)(F)F)n1 | > 50 |
| c1ccc2cc(-c3nsc(-c4ccc5ccccc5c4)n3)ccc2c1 | > 50 |
| Brc1ccccc1-c1nsc(-c2ccccc2Br)n1 | > 50 |
| Clc1ccc(-c2nsc(-c3ccc(Cl)cc3)n2)cc1 | > 50 |
| Ic1cccc(-c2nsc(-c3cccc(I)c3)n2)c1 | > 50 |
| Fc1cccc(-c2nsc(-c3cccc(F)c3)n2)c1 | > 50 |
| Cc1cc(Cl)ccc1-c1nsc(-c2ccc(Cl)cc2C)n1 | > 50 |
| Cc1c(Cl)cccc1-c1nsc(-c2cccc(Cl)c2C)n1 | > 50 |
| Clc1ccc(-c2nsc(-c3ccc(Cl)cc3Cl)n2)c(Cl)c1 | > 50 |
| Fc1ccccc1-c1nsc(-c2ccccc2F)n1 | > 50 |
| Brc1ccc(-c2nsc(-c3ccc(Br)cc3)n2)cc1 | > 50 |

Molecular target: NAD(P)H dehydrogenase [quinone] 1 (Mus musculus) (UniProt Q64669)
Assay: Induction of QR1 activity in mouse Hepa-1c1c7 cells using MTT as substrate by spectrophotometry
Type: cell-based
Conditions: not given
In short: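 Mouse hepatoma Hepa 1c1c7 cells were incubated with compound, then permeabilised with digitonin. QR1 activity was read as MTT reduction to formazan at 595 nm, with crystal violet total protein run in parallel. Induction ratio is activity versus control; CD is the concentration doubling activity, derived only when the ratio is above 2.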

| Compound | CD [µM] |
| --- | --- |
| Clc1cccc(-c2nsc(-c3cccc(Cl)c3Cl)n2)c1Cl | 2 |
| Clc1ccc(-c2nsc(-c3ccc(Cl)cc3)n2)cc1 | 4 |
| Ic1cccc(-c2nsc(-c3cccc(I)c3)n2)c1 | 3.1 |
| Cc1cc(Cl)ccc1-c1nsc(-c2ccc(Cl)cc2C)n1 | 0.44 |
| Cc1c(Cl)cccc1-c1nsc(-c2cccc(Cl)c2C)n1 | 4 |

Molecular target: NAD(P)H dehydrogenase [quinone] 1 (Mus musculus) (UniProt Q64669)
Assay: Induction of QR1-mediated cytoprotective activity in mouse BPrc1 cells at 50 uM assessed as cell survival
Type: cell-based
Conditions: not given

| Compound | Survival [%] |
| --- | --- |
| Clc1ccccc1-c1nsc(-c2ccccc2Cl)n1 | 83.8 |
| Clc1cccc(-c2nsc(-c3cccc(Cl)c3Cl)n2)c1Cl | 56.3 |
| FC(F)(F)c1ccccc1-c1nsc(-c2ccccc2C(F)(F)F)n1 | 81 |
| c1ccc2cc(-c3nsc(-c4ccc5ccccc5c4)n3)ccc2c1 | 98.1 |
| Oc1ccc(/C=C\c2cc(O)cc(O)c2)cc1 | 77.8 |
| Brc1ccccc1-c1nsc(-c2ccccc2Br)n1 | 100 |
| Clc1ccc(-c2nsc(-c3ccc(Cl)cc3)n2)cc1 | 79.3 |
| Ic1cccc(-c2nsc(-c3cccc(I)c3)n2)c1 | 77.3 |
| Fc1cccc(-c2nsc(-c3cccc(F)c3)n2)c1 | 73.5 |
| Cc1cc(Cl)ccc1-c1nsc(-c2ccc(Cl)cc2C)n1 | 94.7 |
| Cc1c(Cl)cccc1-c1nsc(-c2cccc(Cl)c2C)n1 | 100 |
| Clc1ccc(-c2nsc(-c3ccc(Cl)cc3Cl)n2)c(Cl)c1 | 89.8 |
| Oc1ccc(/C=C/c2cc(O)cc(O)c2)cc1 | 86.3 |
| Fc1ccccc1-c1nsc(-c2ccccc2F)n1 | 88.4 |
| Brc1ccc(-c2nsc(-c3ccc(Br)cc3)n2)cc1 | 60.3 |

System: Radical scavenging activity
Assay: Antioxidant activity assessed as DPPH free radical scavenging activity at 400 uM after 30 mins by spectrophotometry
Type: functional
Conditions: not given

| Compound | inhibition [%] |
| --- | --- |
| Clc1ccccc1-c1nsc(-c2ccccc2Cl)n1 | 2.8 |
| Clc1cccc(-c2nsc(-c3cccc(Cl)c3Cl)n2)c1Cl | 11.1 |
| FC(F)(F)c1ccccc1-c1nsc(-c2ccccc2C(F)(F)F)n1 | 2.9 |
| c1ccc2cc(-c3nsc(-c4ccc5ccccc5c4)n3)ccc2c1 | 1.1 |
| Brc1ccccc1-c1nsc(-c2ccccc2Br)n1 | 1.8 |
| Clc1ccc(-c2nsc(-c3ccc(Cl)cc3)n2)cc1 | 2.7 |
| Ic1cccc(-c2nsc(-c3cccc(I)c3)n2)c1 | 14.3 |
| Fc1cccc(-c2nsc(-c3cccc(F)c3)n2)c1 | 1.3 |
| Cc1cc(Cl)ccc1-c1nsc(-c2ccc(Cl)cc2C)n1 | 3.7 |
| Cc1c(Cl)cccc1-c1nsc(-c2cccc(Cl)c2C)n1 | 2.3 |
| Clc1ccc(-c2nsc(-c3ccc(Cl)cc3Cl)n2)c(Cl)c1 | 2.9 |
| Fc1ccccc1-c1nsc(-c2ccccc2F)n1 | 3.8 |
| Brc1ccc(-c2nsc(-c3ccc(Br)cc3)n2)cc1 | 0.8 |

Molecular target: NAD(P)H dehydrogenase [quinone] 1 (Mus musculus) (UniProt Q64669)
Assay: Induction of QR1-mediated cytoprotective activity in mouse Hepa-1c1c7 cells at 50 uM assessed as cell survival
Type: cell-based
Conditions: not given

| Compound | Survival [%] |
| --- | --- |
| Clc1ccccc1-c1nsc(-c2ccccc2Cl)n1 | 75.2 |
| Clc1cccc(-c2nsc(-c3cccc(Cl)c3Cl)n2)c1Cl | 47 |
| FC(F)(F)c1ccccc1-c1nsc(-c2ccccc2C(F)(F)F)n1 | 88.8 |
| c1ccc2cc(-c3nsc(-c4ccc5ccccc5c4)n3)ccc2c1 | 88.8 |
| Oc1ccc(/C=C\c2cc(O)cc(O)c2)cc1 | 89.3 |
| Brc1ccccc1-c1nsc(-c2ccccc2Br)n1 | 72.5 |
| Clc1ccc(-c2nsc(-c3ccc(Cl)cc3)n2)cc1 | 78.3 |
| Ic1cccc(-c2nsc(-c3cccc(I)c3)n2)c1 | 103 |
| Fc1cccc(-c2nsc(-c3cccc(F)c3)n2)c1 | 77.6 |
| Cc1cc(Cl)ccc1-c1nsc(-c2ccc(Cl)cc2C)n1 | 77.3 |
| Cc1c(Cl)cccc1-c1nsc(-c2cccc(Cl)c2C)n1 | 96 |
| Clc1ccc(-c2nsc(-c3ccc(Cl)cc3Cl)n2)c(Cl)c1 | 30.6 |
| Oc1ccc(/C=C/c2cc(O)cc(O)c2)cc1 | 88.7 |
| Fc1ccccc1-c1nsc(-c2ccccc2F)n1 | 86.2 |
| Brc1ccc(-c2nsc(-c3ccc(Br)cc3)n2)cc1 | 87 |

System: HEK293
Assay: Inhibition of TNFalpha-activated NF-kappaB expressed in HEK293 cells at 50 uM by luciferase reporter gene assay
Type: cell-based
Conditions: not given

| Compound | inhibition [%] |
| --- | --- |
| Clc1cccc(-c2nsc(-c3cccc(Cl)c3Cl)n2)c1Cl | 0 |
| FC(F)(F)c1ccccc1-c1nsc(-c2ccccc2C(F)(F)F)n1 | 0 |
| Brc1ccccc1-c1nsc(-c2ccccc2Br)n1 | 0 |
| Clc1ccc(-c2nsc(-c3ccc(Cl)cc3)n2)cc1 | 0 |
| Ic1cccc(-c2nsc(-c3cccc(I)c3)n2)c1 | 0 |
| Cc1cc(Cl)ccc1-c1nsc(-c2ccc(Cl)cc2C)n1 | 0 |
| Cc1c(Cl)cccc1-c1nsc(-c2cccc(Cl)c2C)n1 | 20.3 |
| Brc1ccc(-c2nsc(-c3ccc(Br)cc3)n2)cc1 | 0 |

Molecular target: T1, Aromatase
Assay: not given
Conditions: 2 h, read-out: Imax

| Compound | inhibition at 50 µM [%] |
| --- | --- |
| Clc1ccccc1-c1nsc(-c2ccccc2Cl)n1 | 49.7 |
| Clc1cccc(-c2nsc(-c3cccc(Cl)c3Cl)n2)c1Cl | 45.9 |
| FC(F)(F)c1ccccc1-c1nsc(-c2ccccc2C(F)(F)F)n1 | 21.6 |
| c1ccc2cc(-c3nsc(-c4ccc5ccccc5c4)n3)ccc2c1 | 15.8 |
| Brc1ccccc1-c1nsc(-c2ccccc2Br)n1 | 44.8 |
| Clc1ccc(-c2nsc(-c3ccc(Cl)cc3)n2)cc1 | 9.7 |
| Ic1cccc(-c2nsc(-c3cccc(I)c3)n2)c1 | 30.6 |
| Fc1cccc(-c2nsc(-c3cccc(F)c3)n2)c1 | 41.8 |
| Cc1cc(Cl)ccc1-c1nsc(-c2ccc(Cl)cc2C)n1 | 35.3 |
| Cc1c(Cl)cccc1-c1nsc(-c2cccc(Cl)c2C)n1 | 19.8 |
| Clc1ccc(-c2nsc(-c3ccc(Cl)cc3Cl)n2)c(Cl)c1 | 40.3 |
| Fc1ccccc1-c1nsc(-c2ccccc2F)n1 | 53.2 |
| Brc1ccc(-c2nsc(-c3ccc(Br)cc3)n2)cc1 | 37.4 |

Molecular target: NAD(P)H dehydrogenase [quinone] 1 (Mus musculus) (UniProt Q64669)
Assay: Induction of QR1 activity in mouse BPrc1 cells using MTT as substrate by spectrophotometry
Type: cell-based
Conditions: not given

| Compound | CD [µM] |
| --- | --- |
| Clc1ccccc1-c1nsc(-c2ccccc2Cl)n1 | 34.6 |
| Oc1ccc(/C=C\c2cc(O)cc(O)c2)cc1 | 49.7 |
| Cc1cc(Cl)ccc1-c1nsc(-c2ccc(Cl)cc2C)n1 | 2.8 |
| Cc1c(Cl)cccc1-c1nsc(-c2cccc(Cl)c2C)n1 | 38.2 |
